Assay results gathered from unrelated publications.
Protocols differ between the studies behind these lines.
Target: Vascular endothelial growth factor receptor 1 (FLT1, Homo sapiens, UniProt P17948)

The inhibition of C#Cc1n[nH]c2c(-c3cn([C@@H](C)c4ccccc4)c(=O)[nH]c3=O)cc(F)cc12 is reported as 1.9% (enzyme activity, inhibitor; 0.1 µM).
The remaining activity of CC(C)(C)c1cc(C=C(C#N)C#N)cc(Br)c1O is reported as 92.5% (enzyme activity, inhibitor; 0.5 µM).
Cn1cncc1[C@](O)(COc1ccc(C#N)cc1-c1ccc(OC(F)(F)F)cc1)c1ccc(C#N)cc1 has a remaining binding of 98% (cell-free assay, competition with immobilised ligand; 1 µM).
With Cn1cc(-c2cccc(N3CCc4c(sc5c4CC(C)(C)C5)C3=O)c2CO)cc(Nc2ccncn2)c1=O the inhibition was 2% (enzyme activity, inhibitor; 1 µM).
COc1ncccc1-c1cnn2ccc(N3CCN(C(=O)OC(C)C)CC3)nc12 gave a remaining binding of 100% (binding, competition with immobilised ligand; 1 µM).
COCc1c(-c2cc3cc(C)cc(OC)c3s2)c2c(N)ncnn2c1CN1CCNC(=O)C1 has an inhibition of 91.7% (cell-free assay, competition with immobilised ligand; 1 µM).
With Cn1cc(-c2cc(F)cc(N3CCn4c(cc5c4CCCC5)C3=O)c2CO)cc(Nc2ccc(N3CCN(C4COC4)CC3)cn2)c1=O the inhibition was 5% (enzyme activity, inhibitor; 0.1 µM).
The remaining signal of O=c1[nH]c2ccccc2n1C1CCN(Cc2ccc(-c3[nH]c4cc5ncnc5cc4nc3-c3ccccc3)cc2)CC1 is reported as 92.2% (cell-free assay; 0.5 µM).
Nc1ncc(-c2nc(N3CCOCC3)nc(N3CCOCC3)n2)c(C(F)F)n1 gave a remaining binding of 91% (cell-free assay, competition with immobilised ligand; 10 µM).
With Cc1ncc(C)n2nc(/C=C/c3nc(N4CCCC4)cc(N4CCOCC4)n3)nc12 the inhibition was -6% (enzyme activity, inhibitor; 10 µM).
C#Cc1n[nH]c2c(-c3cn([C@@H](C)c4ccccn4)c(=O)[nH]c3=O)cc(F)cc12 has an inhibition of 2% (enzyme activity, inhibitor; 0.1 µM).
For O=C(Nc1cccnn1)N1CCN([C@@H]2CCOc3cc(C(F)(F)F)ccc32)CC1, the inhibition was 2% (enzyme activity, inhibitor; 20 µM).
